Calls of active or inactive are those of the source.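 How the source made its calls: active means IC50 of 10 microM or lower; inactive means the rest.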

The IC50 is the midpoint of a concentration-inhibition curve.

This assay deals with Transitional endoplasmic reticulum ATPase (Homo sapiens) (UniProt P55072). In words: inhibition of purified VCP ATP hydrolysis – biochemical, dose response (AID 463184). To be noted: purified p97 ATPase, Kinase-Glo luminescence. The method in brief: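 system = human p97 ATPase | also added = ATP substrate (500 µM stock) | incubation = 10 min room-temperature compound preincubation, 30 min 37 °C reaction | detection = Kinase-Glo Plus luminescence | evaluation = IC50 from percent remaining activity fit | controls = DMSO wells and no-enzyme wells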
Sequence of Transitional endoplasmic reticulum ATPase (Homo sapiens) (P55072 whole entry, looked up): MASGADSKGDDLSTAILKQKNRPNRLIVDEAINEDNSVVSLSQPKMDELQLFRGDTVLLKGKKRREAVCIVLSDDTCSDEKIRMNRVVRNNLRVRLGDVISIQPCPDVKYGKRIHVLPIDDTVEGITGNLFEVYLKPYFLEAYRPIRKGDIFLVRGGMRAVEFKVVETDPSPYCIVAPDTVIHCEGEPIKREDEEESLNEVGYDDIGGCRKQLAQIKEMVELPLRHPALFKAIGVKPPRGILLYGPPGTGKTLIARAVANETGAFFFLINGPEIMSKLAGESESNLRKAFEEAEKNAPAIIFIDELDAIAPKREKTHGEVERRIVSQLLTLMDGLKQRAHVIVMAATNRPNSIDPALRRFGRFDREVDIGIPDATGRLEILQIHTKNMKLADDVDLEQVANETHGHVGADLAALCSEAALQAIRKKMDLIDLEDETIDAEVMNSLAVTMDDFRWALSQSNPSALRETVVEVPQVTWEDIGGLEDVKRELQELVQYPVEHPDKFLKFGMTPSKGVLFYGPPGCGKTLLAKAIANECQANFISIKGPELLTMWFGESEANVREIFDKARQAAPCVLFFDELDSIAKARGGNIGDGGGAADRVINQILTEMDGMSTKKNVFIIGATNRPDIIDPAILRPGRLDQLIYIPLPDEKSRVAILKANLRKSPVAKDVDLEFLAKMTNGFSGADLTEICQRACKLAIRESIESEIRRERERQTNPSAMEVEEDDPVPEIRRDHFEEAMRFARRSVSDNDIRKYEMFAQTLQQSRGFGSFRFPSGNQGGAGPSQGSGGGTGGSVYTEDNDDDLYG
A general note: Kinase-Glo measures the ATP left after a reaction by luminescence.
As for `CC(C)c1ccc(Nc2nc(N)nc(CCl)n2)cc1`, the IC50 entry was “inactive”.

Take `CCc1nc2ccccc2n1CC(=O)OC/C(O)=C(/C#N)c1nc2ccccc2[nH]1`: the IC50 result was “inactive”. `N#C/C(=C(\O)COC(=O)C1COc2ccccc2O1)c1nc2ccccc2[nH]1` (stereo not drawn): the IC50 result was “inactive”. With `c1ccc(CNc2nc(NCc3ccccc3)c3ccccc3n2)cc1` the figure was 1.6 µM; with `Fc1ccccc1CNc1nc(NCc2ccccc2)c2ccccc2n1`, 2.9 µM; with `Clc1ccc(CNc2nc(NCc3ccccc3)c3ccccc3n2)cc1Cl`, 3 µM. On to `Clc1ccc(CNc2nc(NCc3ccccc3)c3ccccc3n2)cc1`, for which the concentration for half-maximal inhibition (IC50) is 3.1 µM. With `COc1ccccc1CNc1nc(NCc2ccccc2)c2ccccc2n1` the figure was 3.6 µM; with `Brc1ccccc1CNc1nc(NCc2ccccc2)c2ccccc2n1`, 2 µM; with `Clc1cccc(CNc2nc(NCc3ccccc3)c3ccccc3n2)c1`, 2.7 µM. With `FC(F)(F)c1cc(CNc2nc(NCc3ccccc3)c3ccccc3n2)ccc1Cl` the figure was 4.7 µM; with `Nc1nc(CCl)nc(Nc2ccc(Cl)c(Cl)c2)n1`, “inactive”; with `Nc1nc(CCl)nc(Nc2ccc(Oc3ccccc3)cc2)n1`, “inactive”. With `N#C/C(=C(\O)COC(=O)CNc1ccc(C(F)(F)F)cc1[N+](=O)[O-])c1nc2ccccc2[nH]1` the entry was “inactive”; with `COc1cccc(CNc2nc(NCc3ccccc3)c3ccccc3n2)c1`, 4.5 µM; with `Cc1cccc(CNc2nc(NCc3ccccc3)c3ccccc3n2)c1`, 2.3 µM. In the case of `Fc1ccc(CNc2nc(NCc3ccccc3)c3ccccc3n2)cc1`, the IC50 is 2.6 µM. With `N#C/C(=C(\O)COC(=O)CCC(=O)c1ccc2c(c1)OCCO2)c1nc2ccccc2[nH]1` the figure was 10 µM. Next, `Brc1ccc(CNc2nc(NCc3ccccc3)c3ccccc3n2)cc1`: 4.3 µM. With `FC(F)(F)c1ccc(CNc2nc(NCc3ccccc3)c3ccccc3n2)cc1` the figure was 2.6 µM. `COc1ccc(CNc2nc(NCc3ccccc3)c3ccccc3n2)cc1`: the IC50 is 3 µM. Next, `Fc1cccc(CNc2nc(NCc3ccccc3)c3ccccc3n2)c1`: 3.1 µM; `Clc1ccccc1CNc1nc(NCc2ccccc2)c2ccccc2n1`: 5.3 µM; `Brc1cccc(CNc2nc(NCc3ccccc3)c3ccccc3n2)c1`: 3.7 µM. With `Nc1nc(CCl)nc(N(c2ccccc2)c2ccccc2)n1`, the IC50 result is “inactive”. As for `Cc1c(Cl)cccc1Nc1nc(N)nc(CCl)n1`, the IC50 result was “inactive”. With `Cc1ccccc1CNc1nc(NCc2ccccc2)c2ccccc2n1` the figure was 2.7 µM; with `Cc1ccc(CNc2nc(NCc3ccccc3)c3ccccc3n2)cc1`, 3 µM.

The record behind these values is PubChem BioAssay AID463184 (Molecular Libraries Program, Specialized Chemistry Center, …, 2010).
